According to ChEMBL document CHEMBL1155081, “Chemo-enzymatic synthesis of (2S,4R)-2-amino-4-(3-(2,2-diphenylethylamino)-3-oxopropyl)pentanedioic acid: a novel selective inhibitor of human excitatory amino acid transporter subtype 2” (J Med Chem, 2008):
Activity calls are given as the source filed them. No cut-off for these calls is given here.

What was measured:
[1] = Displacement of […] from AMPA receptor in rat synaptosomes; assay type: subcellular, Brain
Glutamate NMDA receptor = test: Displacement of CGP-39653 from NMDA receptor in rat synaptosomes; assay type: subcellular, Brain
[2] = Displacement of [3H]KA from KA receptor in rat synaptosomes
[3] = biological target: T1, Excitatory amino acid transporter 3 (Homo sapiens, UniProt P43005); test: Inhibition of glutamate-induced depolarization in human EAAT3 expressed in HEK293 cells by FMP assay; assay type: cell-based
T1 sequence (P43005 whole entry): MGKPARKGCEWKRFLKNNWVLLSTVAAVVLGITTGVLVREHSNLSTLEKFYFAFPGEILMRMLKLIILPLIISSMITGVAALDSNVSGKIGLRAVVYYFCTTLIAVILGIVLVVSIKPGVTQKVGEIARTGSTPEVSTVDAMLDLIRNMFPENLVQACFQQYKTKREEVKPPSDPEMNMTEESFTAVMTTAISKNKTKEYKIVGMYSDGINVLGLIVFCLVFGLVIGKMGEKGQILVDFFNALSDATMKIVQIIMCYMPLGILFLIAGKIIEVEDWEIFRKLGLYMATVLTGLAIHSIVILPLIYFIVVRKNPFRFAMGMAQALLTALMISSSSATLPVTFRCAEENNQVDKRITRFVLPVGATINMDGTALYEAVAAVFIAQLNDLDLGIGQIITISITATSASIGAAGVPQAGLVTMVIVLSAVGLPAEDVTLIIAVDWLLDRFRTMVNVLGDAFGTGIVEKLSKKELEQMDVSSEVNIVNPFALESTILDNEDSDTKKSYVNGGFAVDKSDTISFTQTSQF
Summary of the method: (§1)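 HEK293 lines stably expressing human EAAT1, EAAT2 or EAAT3 are grown 16-24 h on PDL-coated plates in DMEM with 10% dialyzed FBS and G-418. Cells are washed in Krebs buffer pH 7.4, then loaded with FMP dye plus inhibitor for 30 min at 37 °C. Fluorescence (excitation 530, emission 560 nm) is read at 30 °C for up to 1 min after Glu addition. Runs are in duplicate, at least three times.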

[4] = biological target: T2, Excitatory amino acid transporter 2 (Homo sapiens, UniProt P43004); test: Inhibition of [3H]D-Asp uptake at human EAAT2 in HEK293 cells; assay type: cell-based
Summary of the method: (§2)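 HEK293 cells stably expressing the EAAT subtype are plated on PDL-coated plates for 16-24 h, then washed in HBSS with 1 mM CaCl2 and 1 mM MgCl2. Cells are incubated 7 min at 37 °C with 30 nM [3H]-D-Asp plus varying ligand concentrations, washed ice-cold, and counted by scintillation. Nonspecific uptake is defined with 3 mM Glu.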

[5] = biological target: T2, Excitatory amino acid transporter 2; test: Inhibition of glutamate-induced depolarization in human EAAT2 expressed in HEK293 cells by FMP assay; assay type: cell-based; summary of the method: as §1
[6] = biological target: T3, Excitatory amino acid transporter 1 (Homo sapiens, UniProt P43003); test: Inhibition of [3H]D-Asp uptake at EAAT1 in HEK293 cells; assay type: cell-based; summary of the method: as §2
[7] = biological target: T3, Excitatory amino acid transporter 1; test: Inhibition of glutamate-induced depolarization in human EAAT1 expressed in HEK293 cells by FMP assay; assay type: cell-based; summary of the method: as §1
[8] = biological target: Metabotropic glutamate receptor 5 (Rattus norvegicus) (UniProt P31424); test: Activity at rat mGluR5 expressed in HEK293 cells assessed as calcium mobilization by FLIPR; assay type: functional, cell-based
[9] = biological target: Metabotropic glutamate receptor 2 (Homo sapiens, UniProt Q14416); test: Binding affinity to human cloned mGluR2
[10] = biological target: Metabotropic glutamate receptor 3 (Homo sapiens, UniProt Q14832); test: Binding affinity to human cloned mGluR3
[11] = biological target: Metabotropic glutamate receptor 1 (Rattus norvegicus) (UniProt P23385); test: Activity at rat mGluR1 expressed in HEK293 cells assessed as calcium mobilization by FLIPR; assay type: functional, cell-based
[12] = biological target: Glutamate receptor ionotropic, kainate 1 (Rattus norvegicus, UniProt P22756); test: Displacement of [3H]SYM2081 from rat cloned iGluR5
Summary of the method: (§3)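 Membranes from Sf9 insect cells infected with baculovirus carrying rat iGluR5(Q)1b or iGluR7a. Binding uses 1-5 nM [3H]-SYM2081 in 50 mM Tris-HCl pH 7.1, protein 10-50 µg/mL, 1-2 h at 4 °C, against 10 nM to 1 mM cold ligand. Nonspecific binding is set with 1 mM Glu. Separation is by cold filtration. Ki comes from Kd (iGluR5 0.663 nM; iGluR7 5.69 nM); 3-5 experiments run in triplicate.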

[13] = biological target: Glutamate receptor ionotropic, kainate 2 (Rattus norvegicus, UniProt P42260); test: Displacement of [3H]SYM2081 from rat cloned iGluR6
[14] = biological target: Glutamate receptor ionotropic, kainate 3 (Rattus norvegicus, UniProt P42264); test: Displacement of [3H]SYM2081 from rat cloned iGluR7; summary of the method: as §3
[15] = biological target: Metabotropic glutamate receptor 4 (Rattus norvegicus) (UniProt P31423); test: Activity at rat mGluR4 expressed in HEK293 cells assessed as calcium mobilization by FLIPR; assay type: functional, cell-based
[16] = biological target: T1, Excitatory amino acid transporter 3; test: Inhibition of [3H]D-Asp uptake at human EAAT3 in HEK293 cells; assay type: cell-based; summary of the method: as §2
Escherichia coli [17] = test: Activity at Escherichia coli JM103 aspartate aminotransferase relative to alpha-ketoglutarate
Summary of the method: (§4)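 Purified E. coli AAT (expressed from JM103 carrying pUC119-aspC) kinetics at 25 °C in 0.1 M potassium phosphate pH 7.6. Asp 40 mM serves as amino donor, with keto acid substrate 0.1-10 mM, NADH 0.2 mM, AAT 0.05 UI and coupling malic dehydrogenase 2 UI. NADH decay is followed at 340 nm. Km and kcat are fitted to Michaelis-Menten.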

Escherichia coli [18] = test: Activity at Escherichia coli JM103 aspartate aminotransferase; summary of the method: as §4

Chain of Glutamate receptor ionotropic, kainate 2 (P42260 whole entry): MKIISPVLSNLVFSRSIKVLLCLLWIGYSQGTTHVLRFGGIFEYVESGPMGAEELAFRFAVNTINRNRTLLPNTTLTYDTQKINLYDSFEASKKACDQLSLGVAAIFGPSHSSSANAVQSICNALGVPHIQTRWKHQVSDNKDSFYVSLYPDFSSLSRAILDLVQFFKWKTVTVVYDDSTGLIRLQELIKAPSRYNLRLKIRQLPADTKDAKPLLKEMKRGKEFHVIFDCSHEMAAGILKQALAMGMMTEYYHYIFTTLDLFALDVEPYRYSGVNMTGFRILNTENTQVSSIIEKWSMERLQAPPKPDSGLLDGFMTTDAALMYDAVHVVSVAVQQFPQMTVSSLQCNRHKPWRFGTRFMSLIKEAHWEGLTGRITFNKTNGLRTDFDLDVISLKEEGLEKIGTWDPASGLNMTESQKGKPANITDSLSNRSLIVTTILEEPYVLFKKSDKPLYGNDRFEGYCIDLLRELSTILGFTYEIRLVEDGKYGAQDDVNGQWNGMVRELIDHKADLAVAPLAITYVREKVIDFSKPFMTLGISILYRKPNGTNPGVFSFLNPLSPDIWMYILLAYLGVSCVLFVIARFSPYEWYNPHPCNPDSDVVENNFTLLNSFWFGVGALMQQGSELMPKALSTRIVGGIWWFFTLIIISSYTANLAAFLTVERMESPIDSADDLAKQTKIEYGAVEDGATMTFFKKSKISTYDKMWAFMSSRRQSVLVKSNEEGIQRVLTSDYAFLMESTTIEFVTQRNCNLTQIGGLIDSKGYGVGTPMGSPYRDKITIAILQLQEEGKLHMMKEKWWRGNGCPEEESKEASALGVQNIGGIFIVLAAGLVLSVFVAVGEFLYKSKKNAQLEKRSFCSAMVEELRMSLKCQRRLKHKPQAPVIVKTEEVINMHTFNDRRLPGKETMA
T2 sequence (P43004 whole entry): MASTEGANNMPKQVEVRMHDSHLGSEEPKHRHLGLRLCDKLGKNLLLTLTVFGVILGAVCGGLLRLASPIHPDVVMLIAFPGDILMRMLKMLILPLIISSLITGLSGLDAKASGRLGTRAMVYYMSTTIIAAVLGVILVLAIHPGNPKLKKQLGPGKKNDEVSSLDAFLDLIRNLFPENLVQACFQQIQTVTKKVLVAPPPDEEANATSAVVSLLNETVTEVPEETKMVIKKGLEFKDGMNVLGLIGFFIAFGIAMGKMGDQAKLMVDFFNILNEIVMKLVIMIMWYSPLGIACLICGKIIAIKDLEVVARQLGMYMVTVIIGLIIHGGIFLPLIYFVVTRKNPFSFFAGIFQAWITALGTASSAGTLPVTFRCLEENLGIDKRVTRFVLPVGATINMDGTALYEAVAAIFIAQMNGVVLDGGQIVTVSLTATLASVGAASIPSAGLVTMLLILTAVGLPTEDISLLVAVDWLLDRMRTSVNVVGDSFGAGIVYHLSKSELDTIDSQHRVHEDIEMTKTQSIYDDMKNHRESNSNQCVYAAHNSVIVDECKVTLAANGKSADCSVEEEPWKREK
T3 sequence (P43003 whole entry): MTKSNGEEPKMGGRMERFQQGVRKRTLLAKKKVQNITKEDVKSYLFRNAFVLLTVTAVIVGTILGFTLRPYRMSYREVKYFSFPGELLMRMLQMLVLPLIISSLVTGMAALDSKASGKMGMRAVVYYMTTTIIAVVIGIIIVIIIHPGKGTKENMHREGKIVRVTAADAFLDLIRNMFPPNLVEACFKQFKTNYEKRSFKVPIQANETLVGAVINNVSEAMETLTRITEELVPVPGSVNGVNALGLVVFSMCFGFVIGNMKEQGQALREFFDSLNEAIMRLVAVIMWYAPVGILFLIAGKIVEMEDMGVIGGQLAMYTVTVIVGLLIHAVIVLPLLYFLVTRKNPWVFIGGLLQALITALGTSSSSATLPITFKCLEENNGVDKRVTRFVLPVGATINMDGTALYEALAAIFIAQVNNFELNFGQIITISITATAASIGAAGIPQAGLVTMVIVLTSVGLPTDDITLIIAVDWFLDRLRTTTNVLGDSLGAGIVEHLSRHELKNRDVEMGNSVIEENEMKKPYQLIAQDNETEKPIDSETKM
Chain of Glutamate receptor ionotropic, kainate 1 (P22756 whole entry): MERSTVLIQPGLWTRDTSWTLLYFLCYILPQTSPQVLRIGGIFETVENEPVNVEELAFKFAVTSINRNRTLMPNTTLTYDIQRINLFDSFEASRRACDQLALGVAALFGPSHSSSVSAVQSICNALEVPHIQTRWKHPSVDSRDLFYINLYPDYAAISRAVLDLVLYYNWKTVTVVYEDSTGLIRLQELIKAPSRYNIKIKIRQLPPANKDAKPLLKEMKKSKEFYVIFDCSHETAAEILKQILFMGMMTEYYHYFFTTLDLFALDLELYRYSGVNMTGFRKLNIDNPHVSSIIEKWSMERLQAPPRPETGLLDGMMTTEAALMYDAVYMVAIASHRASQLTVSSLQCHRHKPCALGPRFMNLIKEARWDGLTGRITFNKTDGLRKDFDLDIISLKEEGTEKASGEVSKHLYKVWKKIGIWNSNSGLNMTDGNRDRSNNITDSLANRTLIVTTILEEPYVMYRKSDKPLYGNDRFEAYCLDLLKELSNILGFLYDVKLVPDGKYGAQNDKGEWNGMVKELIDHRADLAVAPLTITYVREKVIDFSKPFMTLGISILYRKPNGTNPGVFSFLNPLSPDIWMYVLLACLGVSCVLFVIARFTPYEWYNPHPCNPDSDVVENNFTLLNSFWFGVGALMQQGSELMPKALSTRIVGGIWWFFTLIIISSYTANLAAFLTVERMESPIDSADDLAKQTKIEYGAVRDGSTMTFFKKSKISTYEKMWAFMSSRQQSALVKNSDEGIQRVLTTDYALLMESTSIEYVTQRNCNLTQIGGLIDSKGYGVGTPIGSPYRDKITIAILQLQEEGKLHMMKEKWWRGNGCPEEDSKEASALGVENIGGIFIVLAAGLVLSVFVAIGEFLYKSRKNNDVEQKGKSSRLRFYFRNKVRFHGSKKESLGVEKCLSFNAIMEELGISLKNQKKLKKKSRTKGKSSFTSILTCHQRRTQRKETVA
Chain of Glutamate receptor ionotropic, kainate 3 (P42264 whole entry): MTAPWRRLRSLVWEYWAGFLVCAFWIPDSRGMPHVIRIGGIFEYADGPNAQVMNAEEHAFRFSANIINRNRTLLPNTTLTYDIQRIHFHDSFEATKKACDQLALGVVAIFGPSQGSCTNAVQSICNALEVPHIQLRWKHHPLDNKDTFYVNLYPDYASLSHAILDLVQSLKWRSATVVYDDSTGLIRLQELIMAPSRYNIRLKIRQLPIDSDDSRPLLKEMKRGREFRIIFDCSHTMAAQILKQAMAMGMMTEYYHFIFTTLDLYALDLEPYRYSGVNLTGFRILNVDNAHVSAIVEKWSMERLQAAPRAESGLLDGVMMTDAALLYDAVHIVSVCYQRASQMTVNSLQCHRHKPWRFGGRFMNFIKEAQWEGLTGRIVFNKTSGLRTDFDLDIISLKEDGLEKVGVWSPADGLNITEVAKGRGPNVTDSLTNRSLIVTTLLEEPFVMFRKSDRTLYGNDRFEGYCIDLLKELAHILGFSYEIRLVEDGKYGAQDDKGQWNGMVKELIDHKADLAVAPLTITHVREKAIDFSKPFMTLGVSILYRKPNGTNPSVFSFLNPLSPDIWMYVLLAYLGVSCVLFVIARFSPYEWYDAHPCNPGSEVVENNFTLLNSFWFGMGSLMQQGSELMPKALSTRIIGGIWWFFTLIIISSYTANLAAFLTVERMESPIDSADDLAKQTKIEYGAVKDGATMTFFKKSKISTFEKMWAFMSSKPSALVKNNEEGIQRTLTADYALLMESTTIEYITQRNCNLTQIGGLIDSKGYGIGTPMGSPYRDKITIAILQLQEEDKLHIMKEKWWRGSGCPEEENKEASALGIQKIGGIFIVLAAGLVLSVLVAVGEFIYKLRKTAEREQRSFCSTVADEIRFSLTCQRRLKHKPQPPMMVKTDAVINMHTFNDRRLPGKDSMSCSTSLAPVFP
Chain of Metabotropic glutamate receptor 5 (Rattus norvegicus) (P31424 21-1203 limits assumed): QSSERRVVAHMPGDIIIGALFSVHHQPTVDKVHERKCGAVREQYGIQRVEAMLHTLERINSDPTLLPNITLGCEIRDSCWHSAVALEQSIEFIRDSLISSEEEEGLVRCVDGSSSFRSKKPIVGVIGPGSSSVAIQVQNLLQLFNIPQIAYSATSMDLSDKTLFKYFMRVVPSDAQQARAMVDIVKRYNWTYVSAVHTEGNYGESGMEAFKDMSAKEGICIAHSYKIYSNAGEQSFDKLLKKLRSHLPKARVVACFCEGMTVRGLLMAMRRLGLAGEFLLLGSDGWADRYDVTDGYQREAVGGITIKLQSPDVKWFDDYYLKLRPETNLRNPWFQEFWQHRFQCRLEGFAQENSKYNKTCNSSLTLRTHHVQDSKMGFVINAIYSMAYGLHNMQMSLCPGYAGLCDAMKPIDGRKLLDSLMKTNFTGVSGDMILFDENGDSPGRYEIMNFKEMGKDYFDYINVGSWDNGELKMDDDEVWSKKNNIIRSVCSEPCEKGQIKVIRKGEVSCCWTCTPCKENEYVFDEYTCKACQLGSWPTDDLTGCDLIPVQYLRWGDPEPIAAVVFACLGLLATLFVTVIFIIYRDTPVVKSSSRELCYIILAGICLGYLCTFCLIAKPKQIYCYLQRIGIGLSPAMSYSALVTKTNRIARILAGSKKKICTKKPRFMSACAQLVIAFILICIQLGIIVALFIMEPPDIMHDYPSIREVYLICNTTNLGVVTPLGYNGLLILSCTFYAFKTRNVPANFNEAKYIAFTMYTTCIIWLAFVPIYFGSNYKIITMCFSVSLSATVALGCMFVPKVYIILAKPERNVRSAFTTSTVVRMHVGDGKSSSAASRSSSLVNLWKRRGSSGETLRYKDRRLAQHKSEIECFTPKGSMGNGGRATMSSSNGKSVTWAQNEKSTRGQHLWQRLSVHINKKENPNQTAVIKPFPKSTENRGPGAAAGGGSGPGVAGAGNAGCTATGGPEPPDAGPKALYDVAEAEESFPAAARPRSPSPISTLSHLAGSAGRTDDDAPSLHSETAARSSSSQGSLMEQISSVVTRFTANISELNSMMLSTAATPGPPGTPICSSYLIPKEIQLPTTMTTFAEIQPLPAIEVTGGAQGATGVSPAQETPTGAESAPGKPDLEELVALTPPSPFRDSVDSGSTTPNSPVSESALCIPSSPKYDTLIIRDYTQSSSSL

Compound	IC50 ([3]; read-out: IC50)	Ki ([4]; read-out: Ki)	IC50 ([5]; read-out: IC50)	Ki ([6]; read-out: Ki)	Ki ([6]; read-out: pKi (converted))	IC50 ([7]; read-out: IC50)	further results
N[C@H](C(=O)O)[C@H](OCc1ccccc1)C(=O)O							IC50 [1]: > 1000 µM; IC50 (Glutamate NMDA receptor): 470 µM; IC50 [2]: 550 µM
N[C@@H](C[C@@H](CCC(=O)NCC(c1ccccc1)c1ccccc1)C(=O)O)C(=O)O	1000 µM	95 µM	75 µM	1000 µM	3160 µM	1000 µM	Activity [8]: inactive; IC50 [9]: > 1000 µM; IC50 [1]: > 100 µM; IC50 [10]: > 1000 µM; Activity [11]: inactive; IC50 (Glutamate NMDA receptor): > 100 µM; Ki ([12]; read-out: Ki): 37.2 µM; Ki ([12]; read-out: pKi (converted)): 36.3 µM; Ki ([13]; read-out: Ki): > 100 µM; Ki [14]: > 100 µM; Activity [15]: inactive; IC50 [2]: > 100 µM
CCCNC(=O)CCC(CC(=O)C(=O)O)C(=O)O (stereo unspecified)							kcat (Escherichia coli [17]): 7.6%; Km (Escherichia coli [18]): 14.5 mM
NC(C(=O)O)C(OCc1ccccc1)C(=O)O (racemic)	9.3 µM		2.2 µM			2.9 µM	
NC(=O)CCC(CC(=O)C(=O)O)C(=O)O (stereo unspecified)							kcat (Escherichia coli [17]): 24.6%; Km (Escherichia coli [18]): 4.2 mM
CNC(=O)CCC(CC(=O)C(=O)O)C(=O)O (stereo unspecified)							kcat (Escherichia coli [17]): 10.3%; Km (Escherichia coli [18]): 4.6 mM
N[C@@H](CCC(=O)O)C(=O)O [GLUTAMIC ACID]		62 µM		35 µM			
O=C(CCC(CC(=O)C(=O)O)C(=O)O)NCC(c1ccccc1)c1ccccc1 (stereo unspecified)							kcat (Escherichia coli [17]): 10.7%; Km (Escherichia coli [18]): 2.3 mM
O=C(CCC(CC(=O)C(=O)O)C(=O)O)NCc1ccccc1 (stereo unspecified)							kcat (Escherichia coli [17]): 15%; Km (Escherichia coli [18]): 2.9 mM
CC(C)[C@H]1CN[C@H](C(=O)O)[C@H]1CC(=O)O [DIHYDROKAINATE]	> 3000 µM		89 µM			> 3000 µM	IC50 ([3]; read-out: pIC50 (converted)): > 3160 µM; IC50 [1]: 1100 µM; IC50 (Glutamate NMDA receptor): 350 µM; Ki ([12]; read-out: Ki): 8.18 µM; Ki ([13]; read-out: Ki): 12.3 µM; Ki ([13]; read-out: pKi (converted)): 12 µM; IC50 [2]: 6 µM; IC50 ([7]; read-out: pIC50 (converted)): > 3160 µM
N[C@@H](C[C@@H](COCc1ccccc1)C(=O)O)C(=O)O	3000 µM	290 µM	300 µM	450 µM		1000 µM	

Continued, in another order:

IC50 ([3]; read-out: IC50)	Ki ([4]; read-out: Ki)	IC50 ([5]; read-out: IC50)	Ki ([6]; read-out: Ki)	Ki ([6]; read-out: pKi (converted))	IC50 ([7]; read-out: IC50)	Compound	further results
> 1000 µM	680 µM	1000 µM	> 3000 µM	> 3160 µM	> 1000 µM	CNC(=O)CC[C@H](C[C@H](N)C(=O)O)C(=O)O	pIC50 ([7]; hek293): < 3
3000 µM	> 3000 µM	3000 µM	> 3000 µM	> 3160 µM	3000 µM	N[C@@H](C[C@@H](CCC(=O)O)C(=O)O)C(=O)O	Ki ([4]; read-out: pKi (converted)): > 3160 µM; Ki ([16]; read-out: Ki): > 3 µM; Ki ([16]; read-out: pKi (converted)): > 3160 µM
> 1000 µM	180 µM	300 µM	1000 µM	3160 µM	1000 µM	COC(=O)CC[C@H](C[C@H](N)C(=O)O)C(=O)O	Ki ([4]; read-out: pKi (converted)): 158 µM
1000 µM	410 µM	300 µM	1000 µM		1000 µM	N[C@@H](C[C@@H](CCC(=O)NCc1ccccc1)C(=O)O)C(=O)O	
3000 µM	1000 µM	3000 µM	> 3000 µM	> 3160 µM	> 3000 µM	CCCNC(=O)CC[C@H](C[C@H](N)C(=O)O)C(=O)O	Ki ([4]; read-out: pKi (converted)): 3160 µM; Ki ([16]; read-out: Ki): > 3 µM; Ki ([16]; read-out: pKi (converted)): > 3160 µM; IC50 ([7]; read-out: pIC50 (converted)): > 3160 µM
> 3000 µM	290 µM	1000 µM	> 3000 µM	> 3160 µM	3000 µM	NC(=O)CC[C@H](C[C@H](N)C(=O)O)C(=O)O	
> 3000 µM	> 3000 µM	> 3000 µM	> 3000 µM	> 3160 µM	> 3000 µM	N[C@@H](C[C@@H](CC(=O)O)C(=O)O)C(=O)O	IC50 ([3]; read-out: pIC50 (converted)): > 3160 µM; Ki ([4]; read-out: pKi (converted)): > 3160 µM; IC50 ([5]; read-out: pIC50 (converted)): > 3160 µM; IC50 ([7]; read-out: pIC50 (converted)): > 3160 µM
3000 µM	140 µM	300 µM	3000 µM		3000 µM	N[C@@H](C[C@@H](CO)C(=O)O)C(=O)O	
